Data taken from article PMC5955836 (ACS chemical neuroscience, 2018).
“Also recorded” adds a separate entry of the source. Where two headings read alike, the source gives them in different places. Values belong to the compound of their own block, whether it stands above or below them. Non-standard residues stand in square brackets, D forms with d.

Tests used:
mMC5R [1] = biological target: T1, mMC5R (Mus musculus, UniProt P41149); type: cell-based; conditions: for mMC5R inverse agonist potency compared within series: fold less potent than KAF2039-9, the most potent inverse agonist; for mMC5R maximal decrease in basal activity at the plateau: sigmoidal dose-response, relative to basal
mMC1R [2] = biological target: T2, mMC1R (Mus musculus, UniProt Q01727); conditions: for mMC1R percent activation at 100 μM: no sigmoidal dose-response, relative to NDP-MSH; for agonist activity at the MC1R: up to 100 μM
mMC3R [3] = biological target: T3, mMC3R (Mus musculus, UniProt P33033); assay: AlphaScreen cAMP antagonist assay; type: cell-based; conditions: for antagonist activity at the mMC3R: at the concentrations examined in this study
Male Wildtype (WT) mice = assay: Mouse feeding study, intrathecal injection: cumulative food intake; type: in vivo
Summary of the method: (§1)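 Eight male WT mice, 24 weeks old, singly housed, ad libitum chow, reversed 12 h light/dark (lights off 12:00pm), 23–25°C. Crossover, non-fasting; single IT injection 2 h before lights out of 2 nmol/5 μL (20% solutol stock diluted in ddH2O) or matched vehicle; 7 days between treatments. Food and body weight at 2–72 h; two-factor repeated-measures ANOVA (drug × time).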

[4] = Mouse feeding study, intrathecal injection: body weight; type: in vivo; conditions: male WT mice, 2 nmol, up to 72 hours post-injection
Summary of the method: as §1

MC4R = conditions: unable to bind at up to this concentration; cited from earlier work
MC3R = conditions: unable to bind at up to this concentration; cited from earlier work
mMC4R [5] = biological target: T4, mMC4R (Mus musculus, UniProt P56450); conditions: cited from earlier work
MC1R = conditions: read-out: MC1R agonist EC50; cited from earlier work
mMC3R [6] = biological target: T3, mMC3R; conditions: highest concentrations of antagonist assayed; cited from earlier work
[7] = biological target: mouse melanocortin-4 receptor (mouse) (UniProt P56450)
mMC4R [8] = biological target: T4, mMC4R; assay: AlphaScreen cAMP antagonist assay; type: cell-based
[9] = biological target: mouse melanocortin-1 receptor (mouse) (UniProt Q01727)
mMC3R [10] = biological target: T3, mMC3R; conditions: previously published peptide, cited from earlier work
mMC5R [11] = biological target: T1, mMC5R; conditions: read-out: mMC5R Inverse Agonist EC50; previously published peptide; cited from earlier work
mMC1R [12] = biological target: T2, mMC1R; conditions: read-out: mMC1R Agonist EC50; previously published peptide; cited from earlier work
mMC4R [13] = biological target: T4, mMC4R; conditions: cited from earlier work; remark: listed apart in the source
[14] = Schild analysis with NDP-MSH, < 5.5 = no antagonist potency at up to 10,000 nM

T1 sequence (P41149 whole entry): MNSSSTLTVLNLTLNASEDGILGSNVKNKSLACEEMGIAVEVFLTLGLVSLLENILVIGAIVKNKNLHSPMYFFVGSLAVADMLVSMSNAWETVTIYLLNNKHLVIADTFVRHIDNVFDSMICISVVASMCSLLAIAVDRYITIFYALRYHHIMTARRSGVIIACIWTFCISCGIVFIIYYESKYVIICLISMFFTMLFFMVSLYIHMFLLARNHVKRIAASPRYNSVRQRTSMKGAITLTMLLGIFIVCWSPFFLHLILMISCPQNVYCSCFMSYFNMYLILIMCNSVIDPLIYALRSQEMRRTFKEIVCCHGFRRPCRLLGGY
T3 sequence (P33033 whole entry): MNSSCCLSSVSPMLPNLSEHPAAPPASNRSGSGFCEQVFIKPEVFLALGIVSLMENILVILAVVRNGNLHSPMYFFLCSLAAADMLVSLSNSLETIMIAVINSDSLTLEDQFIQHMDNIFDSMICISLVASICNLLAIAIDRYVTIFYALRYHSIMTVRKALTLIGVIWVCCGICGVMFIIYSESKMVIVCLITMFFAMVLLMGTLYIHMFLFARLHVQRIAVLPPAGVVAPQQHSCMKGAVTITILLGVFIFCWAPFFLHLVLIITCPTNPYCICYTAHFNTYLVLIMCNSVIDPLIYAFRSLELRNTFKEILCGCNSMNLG
T2 sequence (Q01727 whole entry): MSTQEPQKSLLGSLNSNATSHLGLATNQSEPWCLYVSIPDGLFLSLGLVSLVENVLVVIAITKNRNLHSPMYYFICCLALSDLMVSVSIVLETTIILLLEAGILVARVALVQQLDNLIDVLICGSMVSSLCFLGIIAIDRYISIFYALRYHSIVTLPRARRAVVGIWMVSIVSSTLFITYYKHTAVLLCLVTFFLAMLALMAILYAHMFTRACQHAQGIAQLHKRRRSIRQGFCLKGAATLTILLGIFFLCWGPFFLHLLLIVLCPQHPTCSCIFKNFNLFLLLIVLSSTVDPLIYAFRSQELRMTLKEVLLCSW
T4 sequence (P56450 whole entry): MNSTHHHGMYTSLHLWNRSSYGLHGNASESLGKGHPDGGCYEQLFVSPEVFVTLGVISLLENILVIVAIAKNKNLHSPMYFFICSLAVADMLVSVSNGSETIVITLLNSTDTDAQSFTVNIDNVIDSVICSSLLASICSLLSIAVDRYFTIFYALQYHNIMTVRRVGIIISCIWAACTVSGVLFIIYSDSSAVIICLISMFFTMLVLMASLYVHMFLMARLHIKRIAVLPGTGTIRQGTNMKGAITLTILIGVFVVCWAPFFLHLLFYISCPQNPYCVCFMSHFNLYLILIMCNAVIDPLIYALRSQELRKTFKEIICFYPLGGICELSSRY
mouse melanocortin-1 receptor (mouse), sequence (Q01727 whole entry): as the sequence (Q01727 whole entry) above
mouse melanocortin-4 receptor (mouse), sequence (P56450 whole entry): as the sequence (P56450 whole entry) above

Compound: C[C@@H]1NC(=O)[C@H](CC(N)=O)NC(=O)[C@H](Cc2ccccc2)NC(=O)[C@H](Cc2ccccc2)NC(=O)[C@H](CCCNC(=N)N)NC(=O)[C@@H]2CCCN2C(=O)[C@H]2CCCN2C(=O)CNC1=O [Compound 2, c[Pro-Arg-Phe-Phe-Asn-Ala-Gly-DPro]]
- mMC5R percent decrease in receptor activity compared to basal at 100 μM (mMC5R [1]; 100 μM, no plateau): −25% @ 100 μM
- mMC1R percent activation at 100 μM (mMC1R [2]): 60% @ 100 μM
- agonist activity at the MC1R (mMC1R [2]): partially stimulate
- antagonist activity at the mMC3R (mMC3R [3]): not observed

Compound: C[C@@H]1NC(=O)[C@H](CC(N)=O)NC(=O)[C@H](Cc2ccccc2)NC(=O)[C@H](Cc2ccccc2)NC(=O)[C@H](CCCNC(=N)N)NC(=O)[C@@H]2CCCN2C(=O)[C@H]2CCCN2C(=O)[C@H](CO)NC1=O [Compound 3, c[Pro-Arg-Phe-Phe-Asn-Ala-Ser-DPro]]
- mMC5R percent decrease in receptor activity compared to basal at 100 μM (mMC5R [1]; 100 μM, no plateau): −55% @ 100 μM
- mMC5R percent decrease in receptor activity compared to basal at 100 μM (mMC5R [1]; 100000.0): −55%
- mMC1R percent activation at 100 μM (mMC1R [2]): 35% @ 100 μM
- agonist activity at the MC1R (mMC1R [2]): partially stimulate

Compound: C[C@@H]1NC(=O)[C@H](CC(N)=O)NC(=O)[C@H](Cc2ccccc2)NC(=O)[C@H](Cc2ccccc2)NC(=O)[C@H](CCCNC(=N)N)NC(=O)[C@@H]2CCCN2C(=O)[C@H]2CCCN2C(=O)[C@H](CCCCN)NC1=O [Compound 4, c[Pro-Arg-Phe-Phe-Asn-Ala-Lys-DPro]]
- mMC5R percent decrease in receptor activity compared to basal at 100 μM (mMC5R [1]; 100 μM, no plateau): −40% @ 100 μM
- mMC5R percent decrease in receptor activity compared to basal at 100 μM (mMC5R [1]; 100000.0): −40%

Compound: CC(C)C[C@@H]1NC(=O)[C@H](C)NC(=O)[C@H](CC(N)=O)NC(=O)[C@H](Cc2ccccc2)NC(=O)[C@H](Cc2ccccc2)NC(=O)[C@H](CCCNC(=N)N)NC(=O)[C@@H]2CCCN2C(=O)[C@H]2CCCN2C1=O [Compound 6, c[Pro-Arg-Phe-Phe-Asn-Ala-Leu-DPro]]
- mMC5R percent decrease in receptor activity compared to basal at 100 μM (mMC5R [1]; 100 μM, no plateau): −35% @ 100 μM
- antagonist activity at the mMC3R (mMC3R [3]): not observed

Compound: CCCC[C@@H]1NC(=O)[C@H](C)NC(=O)[C@H](CC(N)=O)NC(=O)[C@H](Cc2ccccc2)NC(=O)[C@H](Cc2ccccc2)NC(=O)[C@H](CCCNC(=N)N)NC(=O)[C@@H]2CCCN2C(=O)[C@H]2CCCN2C1=O [Compound 7, c[Pro-Arg-Phe-Phe-Asn-Ala-Nle-DPro]]
- cumulative food intake vs vehicle (Male Wildtype (WT) mice; 2 nmol IT single injection, 2 and 6 hours post-injection): ate significantly more food
- food intake trend vs vehicle (Male Wildtype (WT) mice; 2 nmol IT, up to 72 hours post-injection, listed as KAF2039-7): prolonged trend of increased food intake; also recorded: strong trend in increased food intake; also recorded: trend exhibited out until 72 hours post-injection
- main effect of drug on food intake, two-factor repeated measures ANOVA (Male Wildtype (WT) mice; 2 nmol, first 72 hours post-injection): main effect of drug
- mouse body weight vs vehicle [4]: main effect of drug
- mouse body weight vs vehicle ([4]; listed as KAF2039-7): treated animals weighing more than control animals
- mMC5R percent decrease in receptor activity compared to basal at 100 μM (mMC5R [1]; 100 μM, no plateau): −35% @ 100 μM
- mMC5R percent decrease in receptor activity compared to basal at 100 μM (mMC5R [1]; 100000.0): –35%

Compound: C[C@@H]1NC(=O)[C@H](CC(N)=O)NC(=O)[C@H](Cc2ccccc2)NC(=O)[C@H](Cc2ccccc2)NC(=O)[C@H](CCCNC(=N)N)NC(=O)[C@@H]2CCCN2C(=O)[C@H]2CCCN2C(=O)[C@H](Cc2c[nH]c3ccccc23)NC1=O [Compound 8, c[Pro-Arg-Phe-Phe-Asn-Ala-Trp-DPro]]
- mMC5R inverse agonist potency compared within series (mMC5R [1]): equipotent to each other
- mMC5R maximal decrease in basal activity at the plateau (mMC5R [1]): −20%
- mMC1R partial agonist maximal percent activated (mMC1R [2]): 50%

Compound: C[C@@H]1NC(=O)[C@H](CC(N)=O)NC(=O)[C@H](Cc2ccccc2)NC(=O)[C@H](Cc2ccccc2)NC(=O)[C@H](CCCNC(=N)N)NC(=O)[C@@H]2CCCN2C(=O)[C@H]2CCCN2C(=O)[C@H](Cc2ccc(O)cc2)NC1=O [Compound 9, c[Pro-Arg-Phe-Phe-Asn-Ala-Tyr-DPro]]
- mMC5R percent decrease in receptor activity compared to basal at 100 μM (mMC5R [1]; 100 μM, no plateau): −40% @ 100 μM

Compound: C[C@@H]1NC(=O)[C@H](CC(N)=O)NC(=O)[C@H](Cc2ccccc2)NC(=O)[C@H](Cc2ccccc2)NC(=O)[C@H](CCCNC(=N)N)NC(=O)[C@@H]2CCCN2C(=O)[C@H]2CCCN2C(=O)[C@H](CC2CCCCC2)NC1=O [Compound 10, c[Pro-Arg-Phe-Phe-Asn-Ala-Cha-DPro]]
- mMC5R inverse agonist potency compared within series (mMC5R [1]): 5 fold
- mMC5R maximal decrease in basal activity at the plateau (mMC5R [1]): −20%

Compound: C[C@@H]1NC(=O)[C@H](CC(N)=O)NC(=O)[C@H](Cc2ccccc2)NC(=O)[C@H](Cc2ccccc2)NC(=O)[C@H](CCCNC(=N)N)NC(=O)[C@@H]2CCCN2C(=O)[C@H]2CCCN2C(=O)[C@H](CCc2ccccc2)NC1=O [Compound 11, c[Pro-Arg-Phe-Phe-Asn-Ala-hPhe-DPro]]
- mMC5R inverse agonist potency compared within series (mMC5R [1]): equipotent to each other
- mMC5R maximal decrease in basal activity at the plateau (mMC5R [1]): −20%
- mMC5R maximal decrease in basal activity at the plateau (mMC5R [1]; listed as KAF2039-13): 20%

Compound: H-Ser-Arg-Phe-Phe-Asn-Ala-Phe-Ser-OH (H-SRFFNAFS-OH)
- binding to the MC4R (MC4R): > 20 µM
- binding to the MC3R (MC3R): > 20 µM

Compound: H-Tyr-c[Cys-Arg-Phe-Phe-Asn-Ala-Phe-Cys]-Tyr-OH [AGRP[109-118]]
- antagonist pA2 at the mMC4R (mMC4R [5]): 6.8
- EC50 (MC1R): 3000 nM
- antagonist potency at the mMC3R (mMC3R [6]): does not possess an antagonist potency at the mMC3R that is quantifiable

- agonist EC50, cAMP AlphaScreen, HEK293 cells stably expressing mMC4R [7]: 0.35 nM
Compound: NDP-MSH (4-Norleucine-7-D-Phenylalanine): Ac-Ser-Tyr-Ser-Nle-Glu-His-DPhe-Arg-Trp-Gly-Lys-Pro-Val-NH2 (peptide)

- mMC4R Antagonist pA2 (mMC4R [8]; [14]): < 5.5
- antagonist potency at the mMC4R (mMC4R [8]; at the concentrations used in this study): not measurable
- mMC5R percent decrease in receptor activity compared to basal at 100 μM (mMC5R [1]; 100 μM, no plateau): −25% @ 100 μM
- mMC5R percent decrease in receptor activity compared to basal at 100 μM (mMC5R [1]; 100 μM, no plateau, listed as Asp^7): -25%
- mMC1R percent activation at 100 μM (mMC1R [2]): 40% @ 100 μM
- agonist activity at the MC1R (mMC1R [2]): partially stimulate
- mMC3R Antagonist pA2 (mMC3R [3]; [14]): < 5.5
- antagonist activity at the mMC3R (mMC3R [3]): not observed
Compound: c[Pro-Arg-Phe-Phe-Asn-Ala-Asp-DPro] (cyclo(PRFFNAD[dP]); SMILES C[C@@H]1NC(=O)[C@H](CC(N)=O)NC(=O)[C@H](Cc2ccccc2)NC(=O)[C@H](Cc2ccccc2)NC(=O)[C@H](CCCNC(=N)N)NC(=O)[C@@H]2CCCN2C(=O)[C@H]2CCCN2C(=O)[C@H](CC(=O)O)NC1=O) [Compound 5]

- partial agonist: maximal percent activated, cAMP AlphaScreen, HEK293 cells [9]: 50%
Compound: c[Pro-Arg-Phe-Phe-Asn-Ala-Trp-DPro] (peptide)

Compound: hAGRP(87-132): Human agouti-related protein fragment 87-132, antagonist of MC3R and MC4R; previously published peptide
- mMC3R Antagonist pA2 (mMC3R [10]): 8.9±0.2
- Ki (mMC3R [10]; read-out: mMC3R Antagonist Ki): 1.3 nM
- EC50 (mMC5R [11]): > 100000 nM
- EC50 (mMC1R [12]): > 100000 nM
- selectivity for the MC4R (vs MC3R) (mMC4R [13]): equipotent
- mMC4R Antagonist pA2 (mMC4R [13]; previously published peptide): 9.4±1.0
- Ki (mMC4R [13]; read-out: mMC4R Antagonist Ki, previously published peptide): 0.4 nM
